Source: paper PMC10405366 (Molecular pharmaceutics, 2023)

Columns and labels:
[1] = system: OVCAR8-RFP cells xenografted IP; test: OVCAR8-RFP IP xenograft; type: in vivo, mouse; conditions: for tumor burden: compared to DMSO
OVCAR3 = test: Cell viability assay; type: cell-based, human; conditions: OVCAR3, 72 h, average
Outline: (§1)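 RPMI1640 (OVCAR3, OVCAR4, MDA-MB-435) or DMEM (OVCAR8, MDA-MB-231) was used, with 10% FBS and penicillin/streptomycin. Cells were STR-validated and kept below 20 passages. Cells were plated at 5000 per well overnight, then given test compound at final 0.95–250 nM (nine levels, 0.5% DMSO) for 72 h at 37 °C. Viability was read by CellTiter-Blue absorbance, and IC50 was taken relative to DMSO. Paclitaxel (0.39–100 nM) was the control, with three biological replicates.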

MDA-MB-435 = test: Cell viability assay; type: cell-based, human; conditions: MDA-MB-435, 72 h, average
Outline: as §1

MDA-MB-231 = test: Cell viability assay; type: cell-based, human; conditions: MDA-MB-231, 72 h, average
Outline: as §1

OVCAR4 [2] = test: Cell viability assay; type: cell-based, human
Outline: as §1

OVCAR8 [3] = test: Cell viability assay; type: cell-based, human
Outline: as §1

OVCAR8 spheroids = test: Spheroid viability assay; type: cell-based, human; conditions: read-out: IC50, spheroid viability, 7 days
Outline: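 OVCAR8 cells (5000 in 80 μL medium per well) were formed into spheroids in ultra-low-attachment round-bottom wells. Spheroids were treated for 7 days with test compound, DMSO vehicle or paclitaxel control. Viability was measured with CellTiter-Glo after 30 min shaking for lysis, read as luminescence. Dose–response curves were normalized to vehicle to give IC50. Data are mean ± SEM from three biological replicates.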

OVCAR4 [4] = test: 2D foci assay; type: cell-based, human; conditions: OVCAR4, 50 nM for 8 h, two weeks colony formation, relative to vehicle
Outline: (§2)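 Cells were seeded at 200 per 60 mm dish and left to attach overnight. They were then exposed for 8 h to test compound (50 nM), DMSO vehicle or paclitaxel (10 nM). Medium was replaced and cells grew drug-free for about two weeks (15 days). Colonies were fixed in 4% paraformaldehyde, stained with 0.05% crystal violet, imaged and counted. There were three biological replicates, compared with vehicle by Dunnett's test.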

OVCAR8 [5] = test: 2D foci assay; type: cell-based, human; conditions: OVCAR8, 50 nM for 8 h, two weeks colony formation, relative to vehicle
Outline: as §2

murine lymphoma L5178Y = conditions: mouse lymphoma cells (L5178Y); cited from earlier work
[6] = system: A2780 human ovarian cancer cell lines; conditions: cited from earlier work

## CC(=O)O[C@H]1C(=O)[C@@]2(C)[C@H]([C@H](OC(=O)c3ccccc3)[C@]3(O)C[C@H](OC(=O)[C@H](O)[C@@H](NC(=O)c4ccccc4)c4ccccc4)C(C)=C1C3(C)C)[C@]1(OC(C)=O)CO[C@@H]1C[C@@H]2O [taxol, paclitaxel, reference compound]
[1]; 0.5 mg/kg twice weekly
  tumor burden: reduced

## CC(O)[C@@]12SS[C@]3(C(=O)N1C)[C@@H](O)C1([C@@]45c6ccccc6N[C@@H]4N4C(=O)[C@]6(C(C)O)SS[C@]4(C(=O)N6C)[C@H]5O)c4ccccc4N[C@@H]1N3C2=O (stereo partly shown) [verticillin D]
OVCAR3
  IC50: 34.2 nM
MDA-MB-435
  IC50: 35.3 nM
MDA-MB-231
  IC50: 12.2 nM
OVCAR4 [2]
  cytotoxic activity: nanomolar cytotoxic activity
OVCAR8 [3]
  cytotoxic activity: nanomolar cytotoxic activity
OVCAR8 spheroids
  IC50: 1170 nM
OVCAR4 [4]
  foci formation: completely abrogated foci formation
OVCAR8 [5]
  foci formation: completely abrogated foci formation
[1]; 0.25 mg/kg in DMSO twice weekly for four weeks
  liver and organ gross morphology: gross morphological liver damage and fused organs
[1]; 0.25 mg/kg twice weekly for four weeks
  tumor burden: reduced
Murine lymphoma L5178Y
  cytotoxic activity: moderate cytotoxic activity
[6]
  growth of cells: inhibit the growth
